From paper PMC6595297 (British Journal of Clinical Pharmacology, 2019)

Columns and labels:
Safety and tolerability = type: in vivo, human
In short: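 Patients had advanced solid tumours and ECOG PS 0–1. AEs were graded by NCI CTCAE v4.03 and monitored from the first dose of any study drug until 30–40 days after the last dose. The safety population was all patients receiving at least one pevonedistat dose.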

[1] = preliminary data, cancer patients, ref data on file; cited from earlier work
[2] = Pevonedistat 8 mg m^−2 + fluconazole (n = 13)
[3] = Pevonedistat 8 mg m^−2 + itraconazole (n = 13)
[4] = Pevonedistat 15 mg m^−2 + itraconazole (n = 6)
[5] = Pevonedistat 20 mg m^−2 + itraconazole (n = 19)
[6] = Pevonedistat + itraconazole, total (n = 38)
[7] = across all study groups, N = 51

NS(=O)(=O)OC[C@@H]1C[C@@H](n2ccc3c(N[C@H]4CCc5ccccc54)ncnc32)C[C@@H]1O [Pevonedistat]
Patients who discontinued study treatment due to AEs (Safety and tolerability; N = 51): 12% | Abdominal pain, patients with AE (Safety and tolerability; [2]): 1 (8) n (%) | Anaemia, patients with AE (Safety and tolerability; [2]): 3 (23) n (%) | Asthenia, patients with AE (Safety and tolerability; [2]): 3 (23) n (%) | Constipation, patients with AE (Safety and tolerability; [2]): 3 (23) n (%) | Cough, patients with AE (Safety and tolerability; [2]): 2 (15) n (%) | Decreased appetite, patients with AE (Safety and tolerability; [2]): 4 (31) n (%) | Dehydration, patients with AE (Safety and tolerability; [2]): 1 (8) n (%) | Diarrhoea, patients with AE (Safety and tolerability; [2]): 0 n (%) | Dizziness, patients with AE (Safety and tolerability; [2]): 1 (8) n (%) | Dyspnoea, patients with AE (Safety and tolerability; [2]): 2 (15) n (%) | Fatigue, patients with AE (Safety and tolerability; [2]): 3 (23) n (%) | Headache, patients with AE (Safety and tolerability; [2]): 3 (23) n (%) | Hypokalaemia, patients with AE (Safety and tolerability; [2]): 0 n (%) | Hyponatraemia, patients with AE (Safety and tolerability; [2]): 2 (15) n (%) | Nausea, patients with AE (Safety and tolerability; [2]): 3 (23) n (%) | Vomiting, patients with AE (Safety and tolerability; [2]): 3 (23) n (%) | Abdominal pain, patients with AE (Safety and tolerability; [3]): 3 (23) n (%) | Anaemia, patients with AE (Safety and tolerability; [3]): 3 (23) n (%) | Asthenia, patients with AE (Safety and tolerability; [3]): 2 (15) n (%) | Constipation, patients with AE (Safety and tolerability; [3]): 2 (15) n (%) | Cough, patients with AE (Safety and tolerability; [3]): 4 (31) n (%) | Decreased appetite, patients with AE (Safety and tolerability; [3]): 3 (23) n (%) | Dehydration, patients with AE (Safety and tolerability; [3]): 3 (23) n (%) | Diarrhoea, patients with AE (Safety and tolerability; [3]): 4 (31) n (%) | Dizziness, patients with AE (Safety and tolerability; [3]): 2 (15) n (%) | Dyspnoea, patients with AE (Safety and tolerability; [3]): 1 (8) n (%) | Fatigue, patients with AE (Safety and tolerability; [3]): 3 (23) n (%) | Headache, patients with AE (Safety and tolerability; [3]): 0 n (%) | Hypokalaemia, patients with AE (Safety and tolerability; [3]): 2 (15) n (%) | Hyponatraemia, patients with AE (Safety and tolerability; [3]): 1 (8) n (%) | Nausea, patients with AE (Safety and tolerability; [3]): 1 (8) n (%) | Vomiting, patients with AE (Safety and tolerability; [3]): 2 (15) n (%) | Abdominal pain, patients with AE (Safety and tolerability; [4]): 1 (17) n (%) | Anaemia, patients with AE (Safety and tolerability; [4]): 2 (33) n (%) | Asthenia, patients with AE (Safety and tolerability; [4]): 0 n (%) | Constipation, patients with AE (Safety and tolerability; [4]): 0 n (%) | Cough, patients with AE (Safety and tolerability; [4]): 0 n (%) | Decreased appetite, patients with AE (Safety and tolerability; [4]): 1 (17) n (%) | Dehydration, patients with AE (Safety and tolerability; [4]): 2 (33) n (%) | Diarrhoea, patients with AE (Safety and tolerability; [4]): 1 (17) n (%) | Dizziness, patients with AE (Safety and tolerability; [4]): 1 (17) n (%) | Dyspnoea, patients with AE (Safety and tolerability; [4]): 2 (33) n (%) | Fatigue, patients with AE (Safety and tolerability; [4]): 1 (17) n (%) | Headache, patients with AE (Safety and tolerability; [4]): 0 n (%) | Hypokalaemia, patients with AE (Safety and tolerability; [4]): 2 (33) n (%) | Hyponatraemia, patients with AE (Safety and tolerability; [4]): 1 (17) n (%) | Nausea, patients with AE (Safety and tolerability; [4]): 0 n (%) | Vomiting, patients with AE (Safety and tolerability; [4]): 1 (17) n (%) | Abdominal pain, patients with AE (Safety and tolerability; [5]): 2 (11) n (%) | Anaemia, patients with AE (Safety and tolerability; [5]): 6 (32) n (%) | Asthenia, patients with AE (Safety and tolerability; [5]): 2 (11) n (%) | Constipation, patients with AE (Safety and tolerability; [5]): 3 (16) n (%) | Cough, patients with AE (Safety and tolerability; [5]): 1 (5) n (%) | Decreased appetite, patients with AE (Safety and tolerability; [5]): 4 (21) n (%) | Dehydration, patients with AE (Safety and tolerability; [5]): 2 (11) n (%) | Diarrhoea, patients with AE (Safety and tolerability; [5]): 6 (32) n (%) | Dizziness, patients with AE (Safety and tolerability; [5]): 4 (21) n (%) | Dyspnoea, patients with AE (Safety and tolerability; [5]): 3 (16) n (%) | Fatigue, patients with AE (Safety and tolerability; [5]): 8 (42) n (%) | Headache, patients with AE (Safety and tolerability; [5]): 6 (32) n (%) | Hypokalaemia, patients with AE (Safety and tolerability; [5]): 3 (16) n (%) | Hyponatraemia, patients with AE (Safety and tolerability; [5]): 2 (11) n (%) | Nausea, patients with AE (Safety and tolerability; [5]): 2 (11) n (%) | Vomiting, patients with AE (Safety and tolerability; [5]): 6 (32) n (%) | Abdominal pain, patients with AE (Safety and tolerability; [6]): 6 (16) n (%) | Anaemia, patients with AE (Safety and tolerability; [6]): 11 (29) n (%) | Asthenia, patients with AE (Safety and tolerability; [6]): 4 (11) n (%) | Constipation, patients with AE (Safety and tolerability; [6]): 5 (13) n (%) | Cough, patients with AE (Safety and tolerability; [6]): 5 (13) n (%) | Decreased appetite, patients with AE (Safety and tolerability; [6]): 8 (21) n (%) | Dehydration, patients with AE (Safety and tolerability; [6]): 7 (18) n (%) | Diarrhoea, patients with AE (Safety and tolerability; [6]): 11 (29) n (%) | Dizziness, patients with AE (Safety and tolerability; [6]): 7 (18) n (%) | Dyspnoea, patients with AE (Safety and tolerability; [6]): 6 (16) n (%) | Fatigue, patients with AE (Safety and tolerability; [6]): 12 (32) n (%) | Headache, patients with AE (Safety and tolerability; [6]): 6 (16) n (%) | Hypokalaemia, patients with AE (Safety and tolerability; [6]): 7 (18) n (%) | Hyponatraemia, patients with AE (Safety and tolerability; [6]): 4 (11) n (%) | Nausea, patients with AE (Safety and tolerability; [6]): 3 (8) n (%) | Vomiting, patients with AE (Safety and tolerability; [6]): 9 (24) n (%) | Abdominal pain, patients with AE (Safety and tolerability; Total (N = 51)): 7 (14) n (%) | Anaemia, patients with AE (Safety and tolerability; Total (N = 51)): 14 (27) n (%) | Asthenia, patients with AE (Safety and tolerability; Total (N = 51)): 7 (14) n (%) | Constipation, patients with AE (Safety and tolerability; Total (N = 51)): 8 (16) n (%) | Cough, patients with AE (Safety and tolerability; Total (N = 51)): 7 (14) n (%) | Decreased appetite, patients with AE (Safety and tolerability; Total (N = 51)): 12 (24) n (%) | Dehydration, patients with AE (Safety and tolerability; Total (N = 51)): 8 (16) n (%) | Diarrhoea, patients with AE (Safety and tolerability; Total (N = 51)): 11 (22) n (%) | Dizziness, patients with AE (Safety and tolerability; Total (N = 51)): 8 (16) n (%) | Dyspnoea, patients with AE (Safety and tolerability; Total (N = 51)): 8 (16) n (%) | Fatigue, patients with AE (Safety and tolerability; Total (N = 51)): 15 (29) n (%) | Headache, patients with AE (Safety and tolerability; Total (N = 51)): 9 (18) n (%) | Hypokalaemia, patients with AE (Safety and tolerability; Total (N = 51)): 7 (14) n (%) | Hyponatraemia, patients with AE (Safety and tolerability; Total (N = 51)): 6 (12) n (%) | Nausea, patients with AE (Safety and tolerability; Total (N = 51)): 6 (12) n (%) | Vomiting, patients with AE (Safety and tolerability; Total (N = 51)): 12 (24) n (%) | Drug‐related AE: anaemia, patients (Safety and tolerability; [7]): 6% | Drug‐related AE: decreased appetite, patients (Safety and tolerability; [7]): 6% | Drug‐related AE: diarrhoea, patients (Safety and tolerability; [7]): 10% | Drug‐related AE: fatigue, patients (Safety and tolerability; [7]): 6% | Drug‐related AE: increased AST, patients (Safety and tolerability; [7]): 6% | Drug‐related AE: nausea, patients (Safety and tolerability; [7]): 8% | Drug‐related AE: pruritus, patients (Safety and tolerability; [7]): 6% | Drug‐related AE: vomiting, patients (Safety and tolerability; [7]): 12% | Patients who died during Part A (not related to study drug) (Safety and tolerability; safety population, N = 51): 14% | Patients who experienced at least one drug‐related AE (Safety and tolerability; safety population, N = 51): 55% | Patients with at least one grade ≥3 AE (Safety and tolerability; safety population, N = 51): 43% | Patients with serious AEs (not deemed drug‐related) (Safety and tolerability; safety population, N = 51): 25% | Patients who experienced at least one AE (Safety and tolerability; safety population, N = 51, all study groups): 98% | Administered dose accounted for by metabolites [1]: approximately 80%
